# Test results published in ChEMBL document CHEMBL3124842, “Design, synthesis and evaluation of the antidepressant and anticonvulsant activities of triazole-containing quinolinones” (Eur J Med Chem, 2014).
# Calls of active or inactive are those of the source. The calls are words filed in the database; no cut-off is given here.
# Experiments:
# Mus musculus [1] = test: Anticonvulsant activity in KunMing mouse assessed as protection against maximal electroshock-induced seizures at 300 mg/kg, ip after 4 hrs; assay type: functional, organism-based; parameters: dose 300 mg/kg
# Outline: (§1)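 Mice (22 ± 2 g) given compounds in DMSO i.p. at 30, 100 and 300 mg/kg; seizures elicited by electroshock via ear stimulation. Protection = abolition of hind limb tonic extension, read at 0.5 and 4 h after injection. Value is the minimal dose active in half or more of the mice; 300 mg/kg was the top dose.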
# Mus musculus [2] = test: Neurotoxicity in KunMing mouse assessed as motor impairment at 300 mg/kg, ip after 0.5 hrs by rotarod test; assay type: toxicity, organism-based; parameters: dose 300 mg/kg, route intraperitoneal; conditions: in vivo
# Outline: (§2)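 Mice were trained on a 3.2 cm diameter rotarod turning at 10 rpm, then given compounds in DMSO i.p. at 30, 100 or 300 mg/kg. Neurotoxicity = failure to stay on the rod for at least 1 min in each trial, checked at 0.5 and 4 h. Value is the minimal dose toxic in half or more of the mice.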
# Mus musculus [3] = test: Antidepressant activity in KunMing mouse assessed as decrease in immobility time at 50 mg/kg, ip by forced swimming test relative to control; assay type: functional; parameters: scale not given: the % may be the effect or the level left; conditions: route intraperitoneal
# Outline: (§3)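 Compounds in DMSO given i.p. to mice, n = 8 per group. Dose was 50 mg/kg, or 10, 25 and 50 mg/kg in the dose-response study. After 30 min each mouse was placed in a water-filled cylinder (water 18 cm deep, 23–25 °C). Immobility (upright floating, only slight movements) was timed over the last 4 min of 6 min. %DID = (A − B)/A × 100, where A is control immobility and B is test immobility. Mean ± SEM; ANOVA with Dunnett's test versus control.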
# Mus musculus [4] = test: Neurotoxicity in KunMing mouse at 50 mg/kg, ip; assay type: toxicity, organism-based; parameters: dose 50 mg/kg, route intraperitoneal; conditions: in vivo
# Mus musculus [5] = test: Neurotoxicity in KunMing mouse assessed as motor impairment at 300 mg/kg, ip after 4 hrs by rotarod test; assay type: toxicity, organism-based; parameters: dose 300 mg/kg, route intraperitoneal; conditions: in vivo; outline: as §2
# Mus musculus [6] = test: Antidepressant activity in KunMing mouse assessed as immobility time at 50 mg/kg, ip by forced swimming test; assay type: functional; conditions: route intraperitoneal; outline: as §3
# Mus musculus [7] = test: Anticonvulsant activity in KunMing mouse assessed as protection against maximal electroshock-induced seizures at 300 mg/kg, ip after 0.5 hrs; assay type: functional, organism-based; parameters: dose 300 mg/kg; outline: as §1
# Mus musculus [8] = test: Anticonvulsant activity in ip dosed KunMing mouse assessed as protection against maximal electroshock-induced seizures after 0.5 hrs; assay type: functional; conditions: read-out: MED; outline: as §1
# Mus musculus [9] = test: Neurotoxicity in ip dosed KunMing mouse assessed as motor impairment after 0.5 hrs by rotarod test; assay type: toxicity, organism-based; conditions: in vivo; outline: as §2
# Mus musculus [10] = test: Neurotoxicity in ip dosed KunMing mouse assessed as motor impairment after 4 hrs by rotarod test; assay type: toxicity, organism-based; conditions: in vivo; outline: as §2
# Mus musculus [11] = test: Anticonvulsant activity in ip dosed KunMing mouse assessed as protection against maximal electroshock-induced seizures after 4 hrs; assay type: functional; conditions: read-out: MED; outline: as §1
# Mus musculus [12] = test: Anticonvulsant activity in KunMing mouse assessed as protection against maximal electroshock-induced seizures at 100 mg/kg, ip after 0.5 hrs relative to control; assay type: functional; conditions: route intraperitoneal; outline: as §1
# Mus musculus [13] = test: Antidepressant activity in KunMing mouse assessed as decrease in immobility time at 10 mg/kg, ip by forced swimming test; assay type: functional, organism-based; parameters: dose 10 mg/kg; outline: as §3
# Mus musculus [14] = test: Toxicity in KunMing mouse assessed as effect on rearing at 50 mg/kg, ip by open-field test; assay type: organism-based; parameters: dose 50 mg/kg, route intraperitoneal; conditions: in vivo
# Outline: (§4)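 Mice (22 ± 2 g) given 50 mg/kg i.p. in DMSO; tested 30 min later in an open field, placed at the centre. Counts were taken of locomotion (line crossings), rearing (standing on hind legs) and grooming. Mean ± SEM; ANOVA with Bonferroni's test versus control.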
# Mus musculus [15] = test: Toxicity in KunMing mouse assessed as effect on grooming at 50 mg/kg, ip by open-field test; assay type: organism-based; parameters: dose 50 mg/kg, route intraperitoneal; conditions: in vivo; outline: as §4
# Mus musculus [16] = test: Antidepressant activity in KunMing mouse at 50 mg/kg, ip by tail suspension test; assay type: functional, organism-based; parameters: dose 50 mg/kg
# Outline: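 Male KunMing mice (22 ± 2 g, n = 8 per group), dosed i.p. at 50 mg/kg from a dimethylsulfoxide solution. Each mouse was hung by the tail above the floor with adhesive tape about 1-2 cm from the tail tip. Immobility, meaning completely motionless and hanging passively, was timed over the last 6 min of a 7 min session. Read-out was mean ± SEM, compared with control by ANOVA followed by Dunnett's test.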
# Mus musculus [17] = test: Antidepressant activity in ip dosed KunMing mouse assessed as decrease in immobility time by forced swimming test; assay type: functional, organism-based; outline: as §3
# Mus musculus [18] = test: Toxicity in KunMing mouse assessed as effect on locomotion at 50 mg/kg, ip by open-field test; assay type: organism-based; parameters: dose 50 mg/kg, route intraperitoneal; conditions: in vivo; outline: as §4
# Mus musculus [19] = test: Antidepressant activity in KunMing mouse assessed as decrease in immobility time at 25 to 50 mg/kg, ip by forced swimming test; assay type: functional, organism-based; outline: as §3
SMILES,Activity (Mus musculus [1]),Activity (Mus musculus [2]),Activity (Mus musculus [3]),Activity (Mus musculus [4]),Activity (Mus musculus [5]),Time (Mus musculus [6]),Activity (Mus musculus [7]),minimal effective dose (Mus musculus [8]),MTC (Mus musculus [9]),MTC (Mus musculus [10]),minimal effective dose (Mus musculus [11]),Activity (Mus musculus [12]),Activity (Mus musculus [13]),Activity (Mus musculus [14]),Activity (Mus musculus [15]),Activity (Mus musculus [16]),Activity (Mus musculus [17]),Activity (Mus musculus [18]),Activity (Mus musculus [19])
COc1ccc(CN2C(=O)CCc3cc(-n4cnnc4)ccc32)cc1,inactive,Non-toxic,6.8%,Non-toxic,Non-toxic,121.6 s,inactive,–,–,–,–,–,–,–,–,–,–,–,–
CCCCCCCN1C(=O)CCc2cc(-n3cnnc3)ccc21,inactive,–,40.3%,Non-toxic,–,77.9 s,–,300 mg/kg,300 mg/kg,300 mg/kg,–,–,–,–,–,–,–,–,–
O=C1CCc2cc(-n3cnnc3)ccc2N1Cc1ccc(F)cc1,–,Non-toxic,45.5%,Non-toxic,Non-toxic,71.1 s,inactive,–,–,–,300 mg/kg,–,–,–,–,–,–,–,–
CCCC(CCC)C(=O)[O-].[Na+] [VALPROATE SODIUM],inactive,Non-toxic,–,–,Non-toxic,–,–,300 mg/kg,–,–,–,–,–,–,–,–,–,–,–
CCCCCCN1C(=O)CCc2cc(-n3cnnc3)ccc21,–,–,24.5%,Non-toxic,–,98.5 s,–,100 mg/kg,300 mg/kg,300 mg/kg,300 mg/kg,100%,–,–,–,–,–,–,–
O=C1CCc2cc(-n3cnnc3)ccc2N1Cc1c(Cl)cccc1Cl,inactive,Non-toxic,15.7%,Non-toxic,Non-toxic,111 s,inactive,–,–,–,–,–,–,–,–,–,–,–,–
CCCCCN1C(=O)CCc2cc(-n3cnnc3)ccc21,inactive,–,0.5%,Non-toxic,–,129.8 s,–,100 mg/kg,300 mg/kg,300 mg/kg,–,100%,–,–,–,–,–,–,–
O=C1CCc2cc(-n3cnnc3)ccc2N1Cc1ccc(Cl)cc1,inactive,Non-toxic,72.3%,Non-toxic,Non-toxic,36.1 s,inactive,–,–,–,–,–,–,–,–,–,–,–,–
CCCCCCCCN1C(=O)CCc2cc(-n3cnnc3)ccc21,–,Non-toxic,35.8%,Non-toxic,–,83.3 s,–,300 mg/kg,–,300 mg/kg,300 mg/kg,–,–,–,–,–,–,–,–
O=C1CCc2cc(-n3cnnc3)ccc2N1Cc1ccccc1F,–,Non-toxic,72.7%,Non-toxic,Non-toxic,35.6 s,inactive,–,–,–,300 mg/kg,–,inactive,Non-toxic,Non-toxic,Active,Dose-dependent effect,Non-toxic,Active
O=C1CCc2cc(-n3cnnc3)ccc2N1Cc1cccc(Cl)c1,–,Non-toxic,59.1%,Non-toxic,Non-toxic,53.4 s,inactive,–,–,–,300 mg/kg,–,–,–,–,–,–,–,–
O=C1CCc2cc(-n3cnnc3)ccc2N1Cc1ccccc1,inactive,Non-toxic,47.8%,Non-toxic,Non-toxic,68.1 s,inactive,–,–,–,–,–,–,–,–,–,–,–,–
Cc1ccc(CN2C(=O)CCc3cc(-n4cnnc4)ccc32)cc1,inactive,Non-toxic,39.6%,Non-toxic,Non-toxic,78.8 s,inactive,–,–,–,–,–,–,–,–,–,–,–,–
CCCN1C(=O)CCc2cc(-n3cnnc3)ccc21,inactive,Non-toxic,5.3%,Non-toxic,–,123.6 s,inactive,–,–,300 mg/kg,–,–,–,–,–,–,–,–,–
O=C1CCc2cc(-n3cnnc3)ccc2N1Cc1cccc(C(F)(F)F)c1,–,Non-toxic,37.2%,Non-toxic,Non-toxic,93.3 s,–,300 mg/kg,–,–,300 mg/kg,–,–,–,–,–,–,–,–
O=C1NC(=O)C(c2ccccc2)(c2ccccc2)N1 [PHENYTOIN],–,–,–,–,–,–,–,30 mg/kg,100 mg/kg,100 mg/kg,100 mg/kg,–,–,–,–,–,–,–,–
O=C1CCc2cc(-n3cnnc3)ccc2N1Cc1ccccc1Cl,–,Non-toxic,40.4%,Non-toxic,Non-toxic,77.8 s,inactive,–,–,–,300 mg/kg,–,–,–,–,–,–,–,–
CNCCC(Oc1ccc(C(F)(F)F)cc1)c1ccccc1 (stereo not drawn) [FLUOXETINE],–,–,49.5%,–,–,65.9 s,–,–,–,–,–,–,–,–,–,Active,–,–,–
O=C1CCc2cc(-n3cnnc3)ccc2N1Cc1cccc(F)c1,inactive,Non-toxic,67%,Non-toxic,Non-toxic,43 s,inactive,–,–,–,–,–,–,–,–,–,–,–,–
CCCCN1C(=O)CCc2cc(-n3cnnc3)ccc21,inactive,Non-toxic,46.4%,Non-toxic,–,70 s,inactive,–,–,300 mg/kg,–,–,–,–,–,–,–,–,–
O=C1CCc2cc(-n3cnnc3)ccc2N1Cc1ccc(Cl)cc1Cl,–,Non-toxic,18.9%,Non-toxic,Non-toxic,105.8 s,–,300 mg/kg,–,–,300 mg/kg,–,–,–,–,–,–,–,–
CCCCCCCCCCN1C(=O)CCc2cc(-n3cnnc3)ccc21,inactive,Non-toxic,22.6%,Non-toxic,Non-toxic,101 s,inactive,–,–,–,–,–,–,–,–,–,–,–,–
